Data taken from ChEMBL document CHEMBL1142089, “High-level telithromycin resistance in a clinical isolate of Streptococcus pneumoniae” (2007).
Converted amounts (≈) assume the structure as drawn.

What was measured:
Assay type in all cases: functional
Streptococcus pneumoniae [1] = experiment: Antimicrobial activity against Streptococcus pneumoniae R6 with L4 69GTG71 to TPS mutation
Summary of the method: (§1)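 MIC by agar dilution per CLSI guidelines, also by Etest. Pneumococci grown at 37°C in 5% CO2 on Mueller-Hinton agar with 5% horse blood. Interpreted with CLSI breakpoints; for telithromycin ≤1 μg/ml susceptible, 2 μg/ml intermediate, ≥4 μg/ml resistant.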

Streptococcus pneumoniae [2] = experiment: Antimicrobial activity against Streptococcus pneumoniae PC13 isolate with L4 mutation; summary of the method: as §1
Streptococcus pneumoniae [3] = experiment: Antimicrobial activity against Streptococcus pneumoniae R6 with L4 mutation; summary of the method: as §1
Streptococcus pneumoniae [4] = experiment: Antimicrobial activity against Streptococcus pneumoniae R6 transformants; summary of the method: as §1
Streptococcus pneumoniae [5] = experiment: Antimicrobial activity against Streptococcus pneumoniae BSF-11524 isolate with erm(B) and L4 mutation; summary of the method: as §1
Streptococcus pneumoniae [6] = experiment: Antimicrobial activity against Streptococcus pneumoniae PC13 isolate with L4 69GTG71 to TPS mutation; summary of the method: as §1
Streptococcus pneumoniae [7] = experiment: Antimicrobial activity against Streptococcus pneumoniae PC13 transformants; summary of the method: as §1
Streptococcus pneumoniae [8] = experiment: Antimicrobial activity against Streptococcus pneumoniae PC13 isolate with erm(B) mutation; summary of the method: as §1

`CC[C@H]1OC(=O)[C@H](C)C(=O)[C@H](C)[C@@H](O[C@@H]2O[C@H](C)C[C@H](N(C)C)[C@H]2O)[C@](C)(OC)C[C@@H](C)C(=O)[C@H](C)[C@H]2N(CCCCn3cnc(-c4cccnc4)c3)C(=O)O[C@]12C` [TELITHROMYCIN] was tested, and the MIC (Streptococcus pneumoniae [1]) was 0.12 µg/mL (≈ 0.148 µM), the MIC (Streptococcus pneumoniae [2]) was over 256 µg/mL and the MIC (Streptococcus pneumoniae [3]) was 0.12 µg/mL (≈ 0.148 µM). It also gave an MIC (Streptococcus pneumoniae [4]) of 0.015 µg/mL (≈ 0.0185 µM), an MIC (Streptococcus pneumoniae [5]) of over 256 µg/mL and an MIC (Streptococcus pneumoniae [6]) of over 256 µg/mL. The MIC (Streptococcus pneumoniae [7]) was 0.06 µg/mL (≈ 0.0739 µM) and the MIC (Streptococcus pneumoniae [8]) was 1 µg/mL (≈ 1.23 µM).
`CC[C@H]1OC(=O)[C@H](C)[C@@H](O[C@H]2C[C@@](C)(OC)[C@@H](O)[C@H](C)O2)[C@H](C)[C@@H](O[C@@H]2O[C@H](C)C[C@H](N(C)C)[C@H]2O)[C@](C)(OC)C[C@@H](C)C(=O)[C@H](C)[C@@H](O)[C@]1(C)O` [CLARITHROMYCIN] was tested, and the MIC (Streptococcus pneumoniae [1]) was 24 µg/mL (≈ 32.1 µM), the MIC (Streptococcus pneumoniae [2]) was over 256 µg/mL and the MIC (Streptococcus pneumoniae [3]) was 24 µg/mL (≈ 32.1 µM). For the same molecule, the MIC (Streptococcus pneumoniae [4]) was 0.06 µg/mL (≈ 0.0802 µM), the MIC (Streptococcus pneumoniae [5]) was over 256 µg/mL and the MIC (Streptococcus pneumoniae [6]) was over 256 µg/mL. The MIC (Streptococcus pneumoniae [7]) was over 256 µg/mL and the MIC (Streptococcus pneumoniae [8]) was over 256 µg/mL.
`CC[C@H]1OC(=O)[C@H](C)[C@@H](O[C@H]2C[C@@](C)(OC)[C@@H](O)[C@H](C)O2)[C@H](C)[C@@H](O[C@@H]2O[C@H](C)C[C@H](N(C)C)[C@H]2O)[C@](C)(O)C[C@@H](C)CN(C)[C@H](C)[C@@H](O)[C@]1(C)O` [AZITHROMYCIN] showed an MIC (Streptococcus pneumoniae [1]) of over 256 µg/mL, an MIC (Streptococcus pneumoniae [2]) of over 256 µg/mL and an MIC (Streptococcus pneumoniae [3]) of over 256 µg/mL. The MIC (Streptococcus pneumoniae [4]) was 0.25 µg/mL (≈ 0.334 µM), the MIC (Streptococcus pneumoniae [5]) was over 256 µg/mL and the MIC (Streptococcus pneumoniae [6]) was over 256 µg/mL. It also gave an MIC (Streptococcus pneumoniae [7]) of over 256 µg/mL and an MIC (Streptococcus pneumoniae [8]) of over 256 µg/mL.
In the case of `CN(C)[C@@H]1C(O)=C(C(N)=O)C(=O)[C@@]2(O)C(O)=C3C(=O)c4c(O)cccc4[C@@](C)(O)[C@H]3C[C@@H]12` [TETRACYCLINE], the MIC (Streptococcus pneumoniae [1]) is reported as 0.06 µg/mL (≈ 0.135 µM), the MIC (Streptococcus pneumoniae [2]) is reported as 12 µg/mL (≈ 27 µM) and the MIC (Streptococcus pneumoniae [3]) is reported as 0.094 µg/mL (≈ 0.212 µM). It also gave an MIC (Streptococcus pneumoniae [4]) of 0.094 µg/mL (≈ 0.212 µM), an MIC (Streptococcus pneumoniae [5]) of 12 µg/mL (≈ 27 µM) and an MIC (Streptococcus pneumoniae [6]) of 8 µg/mL (≈ 18 µM). The MIC (Streptococcus pneumoniae [7]) was 12 µg/mL (≈ 27 µM) and the MIC (Streptococcus pneumoniae [8]) was 8 µg/mL (≈ 18 µM).
With `O=C(N[C@H](CO)[C@H](O)c1ccc([N+](=O)[O-])cc1)C(Cl)Cl` [CHLORAMPHENICOL] the MIC (Streptococcus pneumoniae [1]) was 2 µg/mL (≈ 6.19 µM), the MIC (Streptococcus pneumoniae [2]) was 12 µg/mL (≈ 37.1 µM) and the MIC (Streptococcus pneumoniae [3]) was 2 µg/mL (≈ 6.19 µM). For the same molecule, the MIC (Streptococcus pneumoniae [4]) was 1.5 µg/mL (≈ 4.64 µM), the MIC (Streptococcus pneumoniae [5]) was 2 µg/mL (≈ 6.19 µM) and the MIC (Streptococcus pneumoniae [6]) was 12 µg/mL (≈ 37.1 µM). The MIC (Streptococcus pneumoniae [7]) was 12 µg/mL (≈ 37.1 µM) and the MIC (Streptococcus pneumoniae [8]) was 12 µg/mL (≈ 37.1 µM).
`CCC[C@@H]1C[C@@H](C(=O)N[C@@H]([C@H]2O[C@H](SC)[C@H](O)[C@@H](O)[C@H]2O)[C@H](C)Cl)N(C)C1` [CLINDAMYCIN] showed an MIC (Streptococcus pneumoniae [1]) of 0.094 µg/mL (≈ 0.221 µM), an MIC (Streptococcus pneumoniae [2]) of over 256 µg/mL and an MIC (Streptococcus pneumoniae [3]) of 0.125 µg/mL (≈ 0.294 µM). For the same molecule, the MIC (Streptococcus pneumoniae [4]) was 0.06 µg/mL (≈ 0.141 µM), the MIC (Streptococcus pneumoniae [5]) was over 256 µg/mL and the MIC (Streptococcus pneumoniae [6]) was over 256 µg/mL. It also gave an MIC (Streptococcus pneumoniae [7]) of over 256 µg/mL and an MIC (Streptococcus pneumoniae [8]) of over 256 µg/mL.
For `CC[C@H]1OC(=O)[C@H](C)[C@@H](O[C@H]2C[C@@](C)(OC)[C@@H](O)[C@H](C)O2)[C@H](C)[C@@H](O[C@@H]2O[C@H](C)C[C@H](N(C)C)[C@H]2O)[C@](C)(O)C[C@@H](C)C(=O)[C@H](C)[C@@H](O)[C@]1(C)O` [ERYTHROMYCIN], the MIC (Streptococcus pneumoniae [1]) was over 256 µg/mL, the MIC (Streptococcus pneumoniae [2]) was over 256 µg/mL and the MIC (Streptococcus pneumoniae [3]) was over 256 µg/mL. For the same molecule, the MIC (Streptococcus pneumoniae [4]) was 0.094 µg/mL (≈ 0.128 µM), the MIC (Streptococcus pneumoniae [5]) was over 256 µg/mL and the MIC (Streptococcus pneumoniae [6]) was over 256 µg/mL. The MIC (Streptococcus pneumoniae [7]) was over 256 µg/mL and the MIC (Streptococcus pneumoniae [8]) was over 256 µg/mL.
